Blank lines part the entries; values can stand above or below the molecule they belong to. The source made the active and inactive calls. *1 amine or outer side, *2 acyl side, *3 side chain or, on linkers, in order; H or OH if unused. Where a SMILES comes first, the peptide text is derived from it. Bridges are numbered along the chain shown (N, C = ends). Triazole bridges read from a SMILES are 1,4-linked. [ ]: non-standard residue; d: D form. The star is where a group is joined. RhodamineB = CCN(CC)c1ccc2c(-c3ccccc3C(=O)*)c3ccc(=[N+](CC)CC)cc-3oc2c1; Lys(N3) = [N-]=[N+]=NCCCC[C@H](N)C(=O)O; X1 = O=C([C@H](Cc1c[nH]nn1)N[*:1])[*:2]; NMeGABA = CN(CCCC(=O)[*:2])[*:1]; Pra = C#CC[C@H](N)C(=O)O
Legend:
[1] = biological target: T1, 72 kDa type IV collagenase (Homo sapiens, UniProt P08253); experiment: Binding affinity to N-terminal (His6)-MBP tagged full-length human proMMP2 expressed in Escherichia coli BL21(DE3) RIL assessed as reduction in Rhod-cy(WPHPY binding incubated for 30 mins by fluorescence polarization assay
Outline: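 Competitive fluorescence polarization in PBS. Recombinant tag-free full-length proMMP2 (TEV-cleaved after nickel purification, then ion-exchange and size exclusion) and Rhod-cy(WPHPY) each held at 100 nM, with unlabeled ligand titrated. Read as FP. Triplicate individually prepared samples averaged, reported as mean ± SD. Each experiment repeated at least three times on different days.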

[2] = biological target: T1, 72 kDa type IV collagenase; experiment: Inhibition of proMMP2 activation in human WM115 cells assessed as reduction in MMP2 protein expression incubated for 24 hrs by Western blot analysis; type: cell-based
Outline: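 WM115 cells treated 24 h in serum-free medium with compound (PBS control). Conditioned medium immunoblotted for MMP2 with HRP secondary and chemiluminescent detection. Three independent blots, each with medium from a fresh cell batch.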

[3] = biological target: T1, 72 kDa type IV collagenase; experiment: Binding affinity to hemopexin domain of proMMP2 in human WM115 cells assessed as inhibition of TIMP2-MMP2 interaction using surface immobilized recombinant TIMP incubated for 1 hr by ELISA based competitive binding assay; type: cell-based
Outline: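 His-tagged recombinant TIMP2 (9 pmol/well) captured on Ni-coated wells, blocked with His6 peptide. WM115 serum-free 24 h conditioned medium, concentrated (10 kDa cutoff), mixed with compound in PBS (PBS control) and incubated 1 h at room temperature with shaking. Bound MMP2 detected with anti-MMP2 rabbit mAb, HRP secondary and chemiluminescence. Triplicates averaged, experiment repeated three times.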

[4] = biological target: T1, 72 kDa type IV collagenase; experiment: Binding affinity to catalytic domain of proMMP2 in human WM115 cells assessed as reduction in TIMP2-mediated inhibition of MMP2 enzyme activity at 0.1 nM to 1 uM incubated for 5 mins using MMP2-specific fluorogenic substrate by fluorescence based assay; type: cell-based
Outline: (§1)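 WM115 serum-free 24 h conditioned medium, concentrated and normalized by BCA. 10 μg protein in TNC buffer (50 mM Tris, 0.15 M NaCl, 10 mM CaCl2, pH 7.5) with compound in PBS, equilibrated 5 min at 37 °C. MMP2-specific fluorogenic substrate (3 μM) added, 20 min at 37 °C, read at Ex 325/Em 393 nm. For the TIMP2 condition, recombinant TIMP2 (10 μL of 1 μg/μL) added to all mixtures. Triplicates, three repeats.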

[5] = biological target: T1, 72 kDa type IV collagenase; experiment: Inhibition of MMP2 in human WM115 cells at 0.1 nM to 1 uM incubated for 5 mins using MMP2-specific fluorogenic substrate by fluorescence based assay; type: cell-based; outline: as §1
[6] = biological target: T1, 72 kDa type IV collagenase; experiment: Binding affinity to of proMMP2 in human WM115 cells assessed as reduction in cell membrane association of proMMP at 10 nM incubated for 15 hrs by immunofluorescence based confocal microscopy
Outline: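 WM115 cells in full medium exposed to 10 nM for 15 h, fixed in 4% paraformaldehyde without permeabilization and blocked in 5% goat serum. Stained overnight at 4 °C with anti-MMP2 (1:500), then Alexa Fluor 594 anti-rabbit (1:2000). Confocal imaging; single-cell intensity quantified over thirty cells per image. Three repeats.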

[7] = biological target: T1, 72 kDa type IV collagenase; experiment: Inhibition of proMMP2 activation in human WM115 cells assessed as reduction in MMP2 activity at 0.1 nM to 1 uM incubated for 24 hrs by gelatin zymography; type: cell-based
Outline: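 WM115 cells (600k per well) seeded 8 h in full medium, then 24 h at 37 °C in serum-free medium with compound. Medium concentrated and normalized to 10 μg/mL protein. Run on 7.5% gelatin gel, washed in Triton X-100 buffer, incubated 20 h at 37 °C in CaCl2/ZnCl2 buffer, then Coomassie stained. Three independent experiments.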

[8] = tested on: Matrix metalloproteinase-2 (Homo sapiens); experiment: Inhibition of proMMP2 activation in human WM115 cells assessed as decrease in cell invasion at 1 nM to 1 uM incubated for 24 hrs by transwell cell invasion assay
[9] = biological target: T1, 72 kDa type IV collagenase; experiment: Inhibition of proMMP2 activation in human WM115 cells assessed as reduction in MMP2 activity at 0.1 nM to 1 uM incubated for 24 hrs using enzyme-specific fluorogenic substrate by fluorescence based assay; type: cell-based
Outline: (§2)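 WM115 cells grown to 80% confluency, then cultured 24 h in serum-free medium containing compound (no-compound control). Medium concentrated and BCA-normalized. 10 μg protein in TNC buffer (pH 7.5) with MMP2- or MMP9-specific fluorogenic substrate (3 μM), incubated 20 min at 37 °C, fluorescence read at Ex 325/Em 393 nm. Triplicates, three repeats.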

[10] = biological target: Matrix metalloproteinase-9 (Homo sapiens) (UniProt P14780); experiment: Inhibition of proMMP9 activation in human WM115 cells assessed as reduction in MMP9 activity at 0.1 nM to 1 uM incubated for 24 hrs using enzyme-specific fluorogenic substrate by fluorescence based assay; type: cell-based; outline: as §2
[11] = tested on: Matrix metalloproteinase-2 (Homo sapiens); experiment: Inhibition of proMMP2 activation in human WM115 cells assessed as decrease in cell numbers in wound region at 1 nM to 1 uM incubated for 24 hrs by wound-healing scratch assay
[12] = biological target: T1, 72 kDa type IV collagenase; experiment: Binding affinity to […] expressed in Escherichia coli BL21(DE3) RIL incubated for 30 mins by fluorescence polarization assay

Chain of Matrix metalloproteinase-9 (Homo sapiens) (P14780 whole entry): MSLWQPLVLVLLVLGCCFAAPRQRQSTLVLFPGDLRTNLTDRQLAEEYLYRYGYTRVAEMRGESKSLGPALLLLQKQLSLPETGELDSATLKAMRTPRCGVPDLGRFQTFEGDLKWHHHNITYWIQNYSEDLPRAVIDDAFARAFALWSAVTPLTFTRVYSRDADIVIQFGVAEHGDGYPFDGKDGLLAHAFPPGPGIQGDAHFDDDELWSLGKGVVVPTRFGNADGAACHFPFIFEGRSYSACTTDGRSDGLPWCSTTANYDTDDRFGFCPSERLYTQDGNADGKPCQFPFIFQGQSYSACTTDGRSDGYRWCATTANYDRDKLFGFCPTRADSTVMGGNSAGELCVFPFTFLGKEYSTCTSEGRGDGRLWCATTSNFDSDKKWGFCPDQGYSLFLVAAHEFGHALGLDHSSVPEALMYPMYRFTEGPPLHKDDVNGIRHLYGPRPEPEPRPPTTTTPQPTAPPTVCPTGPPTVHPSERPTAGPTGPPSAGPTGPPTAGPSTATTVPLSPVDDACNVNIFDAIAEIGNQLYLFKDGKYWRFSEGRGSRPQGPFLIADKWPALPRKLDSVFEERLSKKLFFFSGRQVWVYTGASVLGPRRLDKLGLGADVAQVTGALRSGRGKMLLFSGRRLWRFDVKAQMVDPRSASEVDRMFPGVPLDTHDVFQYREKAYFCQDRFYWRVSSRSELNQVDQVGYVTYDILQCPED
T1 sequence (P08253 whole entry): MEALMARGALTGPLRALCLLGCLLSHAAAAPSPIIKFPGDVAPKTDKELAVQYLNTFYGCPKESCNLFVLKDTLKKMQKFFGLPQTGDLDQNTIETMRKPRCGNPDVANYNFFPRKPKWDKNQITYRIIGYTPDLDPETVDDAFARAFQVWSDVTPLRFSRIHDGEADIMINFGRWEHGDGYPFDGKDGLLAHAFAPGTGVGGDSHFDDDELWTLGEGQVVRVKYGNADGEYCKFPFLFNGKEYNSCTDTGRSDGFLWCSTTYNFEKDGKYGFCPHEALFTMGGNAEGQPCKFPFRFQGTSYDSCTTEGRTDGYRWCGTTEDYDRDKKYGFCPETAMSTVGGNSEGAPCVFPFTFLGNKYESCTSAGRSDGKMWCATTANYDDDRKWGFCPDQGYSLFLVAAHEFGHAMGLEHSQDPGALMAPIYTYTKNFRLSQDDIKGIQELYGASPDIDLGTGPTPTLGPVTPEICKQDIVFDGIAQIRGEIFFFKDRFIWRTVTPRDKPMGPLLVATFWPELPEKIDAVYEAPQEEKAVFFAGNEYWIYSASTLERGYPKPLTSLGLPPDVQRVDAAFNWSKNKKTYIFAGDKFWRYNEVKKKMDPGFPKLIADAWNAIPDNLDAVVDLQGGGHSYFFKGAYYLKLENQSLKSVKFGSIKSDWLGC

Compound: C[C@@H]1NC(=O)[C@@H](N)Cc2cn(nn2)CCCC[C@@H](C(N)=O)NC(=O)[C@H](Cc2ccc(O)cc2)NC(=O)[C@@H]2CCCN2C(=O)[C@H](Cc2c[nH]cn2)NC(=O)[C@@H]2CCCN2C1=O (H-[Pra]APHPY[Lys(N3)]-NH2; triazole 1-7)
- Activity [1]: Active

Compound: C[C@@H]1NC(=O)[C@@H]2CCCN2C(=O)[C@H](Cc2c[nH]c3ccccc23)NC(=O)[C@@H](N)Cc2cn(nn2)CCCC[C@@H](C(N)=O)NC(=O)[C@H](Cc2ccc(O)cc2)NC(=O)[C@@H]2CCCN2C1=O (H-[Pra]WPAPY[Lys(N3)]-NH2; triazole 1-7)
- Activity [1]: Active

Compound: C[C@@H]1NC(=O)[C@@H]2CCCN2C(=O)[C@H](Cc2c[nH]cn2)NC(=O)[C@@H]2CCCN2C(=O)[C@H](Cc2c[nH]c3ccccc23)NC(=O)[C@@H](N)Cc2cn(nn2)CCCC[C@@H](C(N)=O)NC1=O (H-[Pra]WPHPA[Lys(N3)]-NH2; triazole 1-7)
- Activity [1]: Active

Compound: NCCCC[C@H](NC(=O)[C@H](Cc1ccc(O)cc1)NC(=O)[C@@H]1CCCN1C(=O)[C@H](Cc1c[nH]cn1)NC(=O)[C@@H]1CCCN1C(=O)[C@H](Cc1c[nH]c2ccccc12)NC(=O)[C@@H](N)Cc1c[nH]nn1)C(N)=O (H-[X1]WPHPYK-NH2)
- inhibition [9]: inactive

Compound: CCN(CC)c1ccc2c(-c3ccccc3C(=O)N(C)CCCC(=O)N[C@H]3Cc4cn(nn4)CCCC[C@@H](C(N)=O)NC(=O)[C@H](Cc4ccc(O)cc4)NC(=O)[C@@H]4CCCN4C(=O)[C@H](Cc4c[nH]cn4)NC(=O)[C@@H]4CCCN4C(=O)[C@H](Cc4c[nH]c5ccccc45)NC3=O)c3ccc(=[N+](CC)CC)cc-3oc2c1 (RhodamineB-[NMeGABA][Pra]WPHPY[Lys(N3)]-NH2; triazole 2-8)
- Activity [1]: Active
- Kd [12]: 280 nM

The remaining lines, values ahead:

- Activity [1]: Active
Compound: C[C@@H]1NC(=O)[C@H](Cc2c[nH]c3ccccc23)NC(=O)[C@@H](N)Cc2cn(nn2)CCCC[C@@H](C(N)=O)NC(=O)[C@H](Cc2ccc(O)cc2)NC(=O)[C@@H]2CCCN2C(=O)[C@H](Cc2c[nH]cn2)NC1=O (H-[Pra]WAHPY[Lys(N3)]-NH2; triazole 1-7)

- Activity [1]: Active
Compound: C[C@@H]1NC(=O)[C@H](Cc2c[nH]cn2)NC(=O)[C@@H]2CCCN2C(=O)[C@H](Cc2c[nH]c3ccccc23)NC(=O)[C@@H](N)Cc2cn(nn2)CCCC[C@@H](C(N)=O)NC(=O)[C@H](Cc2ccc(O)cc2)NC1=O (H-[Pra]WPHAY[Lys(N3)]-NH2; triazole 1-7)

- inhibition [2]: Dose-dependent effect
- Activity [3]: Active
- Activity [4]: inactive
- inhibition [5]: inactive
- Activity [6]: Active
- inhibition [7]: Dose-dependent effect
- inhibition [8]: Active
- inhibition [9]: Active
- inhibition [10]: inactive
- inhibition [11]: Active
Compound: NC(=O)[C@@H]1CCCCn2cc(nn2)C[C@H](N)C(=O)N[C@@H](Cc2c[nH]c3ccccc23)C(=O)N2CCC[C@H]2C(=O)N[C@@H](Cc2c[nH]cn2)C(=O)N2CCC[C@H]2C(=O)N[C@@H](Cc2ccc(O)cc2)C(=O)N1 (H-[Pra]WPHPY[Lys(N3)]-NH2; triazole 1-7)

— ChEMBL document CHEMBL4616672, “Inhibiting Matrix Metalloproteinase-2 Activation by Perturbing Protein-Protein Interactions Using a Cyclic Peptide” (J Med Chem, 2020)
